In ChEMBL document CHEMBL4834419 (J Med Chem, 2021):

Tests used:
[1] = target: T1, Oxysterols receptor LXR-alpha (Homo sapiens) (UniProt Q13133); test: Agonist activity against human LXRalpha in human HEK293T cells co-expressing pFR/pRL-Luc assessed as receptor activation at 10 uM incubated for 14 to 16 hrs by hybrid reporter gene assay relative to bexarotene; format: cell-based; details: filed as agonist, time 14-16 hrs
T1 sequence (whole entry): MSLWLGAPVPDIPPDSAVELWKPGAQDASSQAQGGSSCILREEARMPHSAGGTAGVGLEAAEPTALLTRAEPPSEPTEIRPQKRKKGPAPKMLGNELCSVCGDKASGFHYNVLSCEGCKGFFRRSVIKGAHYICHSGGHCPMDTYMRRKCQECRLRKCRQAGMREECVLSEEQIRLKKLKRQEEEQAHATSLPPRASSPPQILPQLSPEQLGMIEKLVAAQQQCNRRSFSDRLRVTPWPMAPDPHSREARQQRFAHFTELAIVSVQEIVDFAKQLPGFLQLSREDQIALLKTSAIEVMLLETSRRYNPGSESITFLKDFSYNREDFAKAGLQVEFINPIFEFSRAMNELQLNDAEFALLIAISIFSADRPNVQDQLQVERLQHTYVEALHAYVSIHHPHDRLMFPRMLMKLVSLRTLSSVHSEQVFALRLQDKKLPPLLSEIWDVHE
Summary of the method: (§1)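 Gal4 hybrid reporter assay in HEK293T cells, seeded 24 h before transfection (Lipofectamine LTX, Opti-MEM) with pFR-Luc, pRL-SV40 and pFA-CMV plasmid carrying the hinge region and LBD of the human receptor. After 5 h, compound added in 0.1% DMSO, with 0.1% DMSO alone as untreated control. Dual-Glo luciferase read after 14−16 h; firefly/renilla normalized; duplicates, ≥2 independent experiments.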

[2] = Metabolic stability in Sprague-Dawley rat liver microsomes assessed as compound degradation at 10 uM incubated for 60 min by HPLC analysis; format: ADME; details: 1 h
Summary of the method: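 Compound at 10 μM final in 0.1 M phosphate, pH 7.4, was preincubated 5 min at 37 °C with an NADPH-regenerating system. Sprague-Dawley rat liver microsomes were then added. Reactions were stopped with ice-cold methanol at 0, 15, 30 and 60 min and remaining compound quantified by HPLC against an external calibration. Controls: no NADPH, heat-inactivated microsomes. Three independent experiments.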

[3] = target: T2, Retinoic acid receptor alpha (Homo sapiens) (UniProt P10276); test: Agonist activity against human RARalpha in human HEK293T cells co-expressing pFR/pRL-Luc assessed as receptor activation at 10 uM incubated for 14 to 16 hrs by hybrid reporter gene assay relative to bexarotene; format: cell-based; details: filed as agonist, time 14-16 hrs; summary of the method: as §1
T2 sequence (whole entry): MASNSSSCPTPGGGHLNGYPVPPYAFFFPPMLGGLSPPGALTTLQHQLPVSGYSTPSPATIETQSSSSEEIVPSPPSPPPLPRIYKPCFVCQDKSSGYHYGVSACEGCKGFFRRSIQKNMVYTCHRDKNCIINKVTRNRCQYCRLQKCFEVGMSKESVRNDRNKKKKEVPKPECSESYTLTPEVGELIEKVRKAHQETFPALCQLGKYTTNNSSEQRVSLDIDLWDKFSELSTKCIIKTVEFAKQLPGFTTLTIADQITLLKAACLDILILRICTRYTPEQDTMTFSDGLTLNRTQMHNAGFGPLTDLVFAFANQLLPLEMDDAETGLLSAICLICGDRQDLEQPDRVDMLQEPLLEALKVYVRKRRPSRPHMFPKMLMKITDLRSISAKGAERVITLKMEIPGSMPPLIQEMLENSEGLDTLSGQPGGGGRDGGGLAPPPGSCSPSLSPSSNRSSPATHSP

[4] = target: T3, Peroxisome proliferator-activated receptor alpha (Homo sapiens) (UniProt Q07869); test: Agonist activity against human PPARalpha in human HEK293T cells co-expressing pFR/pRL-Luc assessed as receptor activation at 10 uM incubated for 14 to 16 hrs by hybrid reporter gene assay relative to bexarotene; format: cell-based; details: filed as agonist, time 14-16 hrs; summary of the method: as §1
T3 sequence (whole entry): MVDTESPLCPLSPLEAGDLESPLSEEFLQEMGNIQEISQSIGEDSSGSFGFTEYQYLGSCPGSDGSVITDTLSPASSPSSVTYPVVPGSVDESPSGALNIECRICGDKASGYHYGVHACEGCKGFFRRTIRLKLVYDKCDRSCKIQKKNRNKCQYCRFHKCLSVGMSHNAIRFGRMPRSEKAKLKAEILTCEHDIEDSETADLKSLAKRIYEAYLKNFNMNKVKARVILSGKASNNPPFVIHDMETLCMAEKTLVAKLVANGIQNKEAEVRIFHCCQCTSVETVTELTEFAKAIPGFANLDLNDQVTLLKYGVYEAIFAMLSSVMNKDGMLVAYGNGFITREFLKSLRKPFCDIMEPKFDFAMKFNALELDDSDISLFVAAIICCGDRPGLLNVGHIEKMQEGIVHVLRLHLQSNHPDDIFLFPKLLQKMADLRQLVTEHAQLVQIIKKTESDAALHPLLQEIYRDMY

[5] = target: T4, Nuclear receptor subfamily 1 group I member 3 (Homo sapiens, UniProt Q14994); test: Agonist activity against human CAR in human HEK293T cells co-expressing pFR/pRL-Luc assessed as receptor activation at 10 uM incubated for 14 to 16 hrs by hybrid reporter gene assay relative to bexarotene; format: cell-based; details: time 14-16 hrs; summary of the method: as §1
T4 sequence (Q14994 whole entry): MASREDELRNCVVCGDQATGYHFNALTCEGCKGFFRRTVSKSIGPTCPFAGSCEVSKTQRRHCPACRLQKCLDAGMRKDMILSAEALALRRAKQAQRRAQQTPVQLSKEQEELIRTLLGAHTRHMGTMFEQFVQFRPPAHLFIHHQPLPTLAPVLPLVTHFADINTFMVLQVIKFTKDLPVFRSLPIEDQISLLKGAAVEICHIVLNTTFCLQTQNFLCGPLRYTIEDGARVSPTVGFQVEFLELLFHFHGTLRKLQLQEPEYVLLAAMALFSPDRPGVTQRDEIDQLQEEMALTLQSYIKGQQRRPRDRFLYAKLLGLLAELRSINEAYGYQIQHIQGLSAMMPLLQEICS

[6] = Half life in mouse at 10 mg/kg, po; format: ADME, organism-based; details: in vivo
Summary of the method: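 Mice, n = 3, received a single oral dose of 10 mg/kg in water with 1% hydroxypropyl methylcellulose/Tween 80 (99:1). Tail-vein blood was drawn at 30 and 60 min and tissue collected at 3 h. Compound was quantified by LC−MS and PK derived by noncompartmental analysis.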

Activity [1]: 1%
Stabilty [2]: Stable
Activity [3]: 1%
Activity [4]: 2%
Activity [5]: 5%
half-life [6]: > 3 h
Structure (SMILES): O=C(O)CCCc1cc(-c2cc(Cl)cc(Cl)c2)n(-c2ccccc2)n1
